Measured values pooled from the literature.
Lines come from different studies, so protocols differ.
Target: Cyclin-dependent kinase 2 homolog (CRK2, Plasmodium falciparum, UniProt P61075)

SMILES | assay | setting | measurement | value
c1cncc(-c2cccc(Nc3nccc(NC4CCCCC4)n3)c2)c1 | binding, competition with immobilised ligand | 10 µM | remaining binding | 100%
Cc1cnn2ncc(-c3ccnc(N(C)C)n3)c2c1 | binding | 1 µM | remaining binding | 82%
FC(F)(F)Oc1cccc(-c2cnc3ccc(-c4ccncc4)nn23)c1 | cell-free assay, competition with immobilised ligand | 5 µM | remaining binding | 87%
Cc1nn(C)cc1-c1nc2c(N3CCN(Cc4ccc(Cl)cc4)CC3)c(Cl)cnc2[nH]1 | binding, competition with immobilised ligand | 1 µM | remaining binding | 100%
Cc1ccc(C(=O)Nc2ccc(CN3CCN(C)CC3)c(C(F)(F)F)c2)cc1C#Cc1cnc2cccnn12 | enzyme activity, inhibitor | 23.5 nM | remaining activity | 94%
Cc1ccc(-c2cnc([C@@]3(O)CC[C@H](C(=O)O)C(C)(C)C3)s2)cc1Nc1cccc(C(F)(F)F)n1 | binding, competition with immobilised ligand | 1 µM | remaining binding | 33%
N[C@@H]1CCN(c2nccc(-c3cnn4ncccc34)n2)C1 | binding | 1 µM | remaining binding | 84%
CCN1CCN(Cc2ccc(C(=O)Nc3ccc(C)c(Oc4ccc5c(c4)CC(=O)N5)c3)cc2C(F)(F)F)CC1 | binding, competition with immobilised ligand | 1 µM | remaining binding | 100%
O=C(NCC1CCOCC1)c1n[nH]cc1NC(=O)c1c(F)cccc1F | binding, competition with immobilised ligand | 1 µM | remaining binding | 100%
C=CC(=O)N1CCC(C(=O)NCC(=O)N2CCN(c3nc(-c4cnc(N)nc4C(F)F)nc(N4CCOCC4)n3)CC2)CC1 | binding, competition with immobilised ligand | 1 µM | remaining binding | 65%
Nc1ncc2c(n1)-c1c([nH]c3ccc(C#CC4CC4)cc13)CCCC2 | binding, competition with immobilised ligand | 1 µM | remaining binding | 100%
COc1cnc(Nc2cccc(S(N)(=O)=O)c2)nc1N1CCN(c2ccccc2)C(=O)C1 | binding, competition with immobilised ligand | 1 µM | remaining binding | 100%
Nc1ncnc2occ(-c3ccc(NC(=O)Nc4cc(C(F)(F)F)ccc4F)cc3)c12 | cell-free assay, inhibitor | 20 µM | remaining signal | 60%
CNC(=O)[C@@H]1CC[C@@H](n2c(-c3ccc4cnccc4c3)nc3ccc(C(=O)NCc4cccc(C(N)=O)c4)cc32)C1 | binding, competition with immobilised ligand | 1 µM | remaining binding | 99%
CN(C)c1nccc(-c2cnc3ncccn23)n1 | cell-free assay | 1 µM | remaining signal | 72%
C[C@@H](c1ccc(-n2cnc3c(N)ncnc32)cc1)N1CCc2nn(C)c(Cc3ccccc3)c2C1=O | binding, competition with immobilised ligand | 0.1 µM | remaining binding | 83%
O=C(Nc1c[nH]nc1C(=O)NC1CCNCC1)c1cc(F)cc(F)c1 | binding, competition with immobilised ligand | 1 µM | remaining binding | 89%
